This is an account of results in PubChem BioAssay.

The nature of test [1]: hit retest on RPL19A-GFP reporter strain – cell-based, S. cerevisiae, flow cytometry, cherry picks, mother/daughter gates, confirmation (AID 2270;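 active = GFP response below 50% of the DMSO control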). The conditions noted are these: 3 h, at 10 µM, stronger effect = lower value, 100 = same GFP as DMSO wells.
A short description of test [2]: yeast TOR pathway reporter LAP4-GFP change – cell-based, cherry picks, flow cytometry, mother/daughter gates, confirmation (AID 2271;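 active = GFP response above 150% of the DMSO control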;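 also: ratio of sample to DMSO plate mean so 100% equals DMSO level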). The conditions noted are these: S. cerevisiae LAP4-GFP strain, 3 h, at 10 µM, stronger effect = higher value, 100 means same as DMSO control. Summed up:
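Measured by: GFP by flow cytometry. Test system: GFP-fusion yeast strain. Input: yeast cells seeded at OD600 of 0.2. Timing: 30 °C, 3 h compound incubation, rotating. Buffer or medium: synthetic complete medium for yeast. Benchmarks: DMSO-only negative wells, rapamycin 400 ng/mL positive wells. Compound: 10 µM single dose.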

The nature of test [3]: TOR pathway reporter MEP2-GFP, retest of hits – S. cerevisiae, flow cytometry GFP, cherry picks, confirmation (AID 2272;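 active = GFP response above 150% of the DMSO control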;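 also: ratio of well signal to plate DMSO mean so 100% equals DMSO level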). The conditions noted are these: S. cerevisiae MEP2-GFP strain, 3 h, at 10 µM, stronger effect = higher value.
Test [4] can be described thus: yeast AGP1-GFP fluorescence change, single-dose – cell-based, flow cytometry, S. cerevisiae, cherry picks, confirmation (AID 2273).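 Also: median GFP channel fluorescence over the whole cell population gate.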 Particulars: S. cerevisiae AGP1-GFP strain, 3 h, at 10 µM.
Test [5] in a line: TOR pathway CIT2 reporter hit retest – S. cerevisiae, GFP fusion, cherry picks, mother/daughter gates, confirmation (AID 2274). The conditions noted are these: S. cerevisiae CIT2-GFP strain, flow cytometry, 3 h, at 10 µM, stronger effect = higher value.
Where [6] appears, read: measured here: daughter cell gate.
[7] abbreviates: measured here: mother cell gate.
[8] abbreviates: measured here: daughter cell gate response.
[9] abbreviates: measured here: mother cell gate response.

The source made the active and inactive calls.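 The calls were made as follows, unless noted: active = GFP response above 150% of the DMSO level; inconclusive = fewer than 70 events counted for a yeast strain; inactive = the rest.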

`Cc1cc(N)n2ncc(-c3ccccc3)c2n1`: the GFP response vs DMSO in test [1] was 95.6% (inactive); in test [1] (setting [6]) it was 95.1%; in test [1] (setting [7]) it was 94%; in test [3], 105% (inactive). The GFP response relative to DMSO in test [2] is 106% (inactive); in test [2] (setting [8]), 102%; in test [2] (setting [9]), 106%. For the same molecule, the GFP response, % of DMSO was 89.4% (inactive) in test [4], 101% (inactive) in test [5], 101% in test [5] (setting [6]) and 98.5% in test [5] (setting [7]).

Consider `CC(OC(=O)CSc1ccc([N+](=O)[O-])cc1)C(=O)NCc1ccccc1` (stereo not drawn), for which the GFP response vs DMSO in test [1] is 101% (inactive); in test [1] (setting [6]), 101%; in test [1] (setting [7]), 101%; in test [3] it was 100% (inactive). The GFP response relative to DMSO in test [2] is 99.8% (inactive); in test [2] (setting [8]), 102%; in test [2] (setting [9]), 100%. Further, the GFP response, % of DMSO was 98% (inactive) in test [4], 97.8% (inactive) in test [5], 96.5% in test [5] (setting [6]) and 96.6% in test [5] (setting [7]).

As to `CCCN1C(=O)c2cccc3c(N4CCCCC4)ccc(c23)C1=O`, the GFP response vs DMSO was 98.7% (inactive) in test [1], 99.8% in test [1] (setting [6]), 98.2% in test [1] (setting [7]) and 103% (inactive) in test [3]. The GFP response relative to DMSO in test [2] is 98.9% (inactive); in test [2] (setting [8]), 101%; in test [2] (setting [9]), 99.5%. Besides, the GFP response, % of DMSO in test [4] was 104% (inactive); in test [5], 103% (inactive); in test [5] (setting [6]) it was 105%; in test [5] (setting [7]), 103%.

As to `O=C(NC(=S)NNC(=O)[C@H]1C[C@@H]1c1ccccc1)c1cccc(F)c1`, the GFP response vs DMSO in test [1] is 111% (inactive); in test [1] (setting [6]) it was 115%; in test [1] (setting [7]) it was 110%; in test [3], 135% (inactive). In addition, the values for the GFP response relative to DMSO in test [2], in test [2] (setting [8]) and in test [2] (setting [9]) were 150% (active), 144% and 147%, respectively. Also, the GFP response, % of DMSO in test [4] was 109% (inactive); in test [5] it was 137% (inactive); in test [5] (setting [6]) it was 141%; in test [5] (setting [7]) it was 127%.

As to `C/C(=N\NC(=O)c1ccc(Cl)cc1)c1cccc(NC(=O)C(C)C)c1`, the GFP response vs DMSO is 95.8% (inactive) in test [1], 95.1% in test [1] (setting [6]), 95.8% in test [1] (setting [7]) and 96.2% (inactive) in test [3]. The GFP response relative to DMSO in test [2] is 99.2% (inactive); in test [2] (setting [8]), 99.2%; in test [2] (setting [9]), 97.2%. Also, the GFP response, % of DMSO in test [4] is 97.2% (inactive); in test [5], 101% (inactive); in test [5] (setting [6]), 101%; in test [5] (setting [7]), 101%.

Consider `Cc1n[nH]c(C)c1N1C(=O)c2cccc3c(Br)ccc(c23)C1=O`, for which the GFP response vs DMSO in test [1] was 101% (inactive); in test [1] (setting [6]), 100%; in test [1] (setting [7]), 101%; in test [3], 104% (inactive). The GFP response relative to DMSO is 98.8% (inactive) in test [2], 99.3% in test [2] (setting [8]) and 98.5% in test [2] (setting [9]). Also, the GFP response, % of DMSO was 92.5% (inactive) in test [4], 96.4% (inactive) in test [5], 96.4% in test [5] (setting [6]) and 94.5% in test [5] (setting [7]).

`Cc1cccc(CSc2cccc3cccnc23)c1`: the GFP response vs DMSO is 92.3% (inactive) in test [1], 91.3% in test [1] (setting [6]), 92.1% in test [1] (setting [7]) and 97.2% (inactive) in test [3]. Further, the GFP response relative to DMSO in test [2] was 130% (inactive); in test [2] (setting [8]), 125%; in test [2] (setting [9]) it was 132%. The GFP response, % of DMSO is 89.1% (inactive) in test [4], 88.9% (inactive) in test [5], 90.5% in test [5] (setting [6]) and 85.9% in test [5] (setting [7]).

In the case of `Cc1ccccc1Sc1ncnc2onc(C)c12`, the GFP response vs DMSO in test [1] is 98.5% (inactive); in test [1] (setting [6]), 99%; in test [1] (setting [7]), 96.9%; in test [3] it was 106% (inactive). Further, the GFP response relative to DMSO in test [2] was 97.7% (inactive); in test [2] (setting [8]), 96%; in test [2] (setting [9]) it was 97.4%. For the same molecule, the GFP response, % of DMSO in test [4] is 104% (inactive); in test [5], 98.6% (inactive); in test [5] (setting [6]), 101%; in test [5] (setting [7]), 98.2%.

For `O=c1c2ccccc2nc(-c2ccccc2)n1CCN1CCOCC1`, the GFP response vs DMSO in test [1] is 101% (inactive); in test [1] (setting [6]), 102%; in test [1] (setting [7]), 101%; in test [3] it was 101% (inactive). For the same molecule, the GFP response relative to DMSO in test [2] is 97% (inactive); in test [2] (setting [8]), 97.5%; in test [2] (setting [9]) it was 98.4%. Moreover, the GFP response, % of DMSO in test [4] was 106% (inactive); in test [5], 98.8% (inactive); in test [5] (setting [6]), 95.6%; in test [5] (setting [7]), 96.8%.

As to `CC(C)(C)n1nc(-c2ccc(Cl)cc2)c2c(N)ncnc21`, the GFP response vs DMSO in test [1] was 44.2% (active); in test [1] (setting [6]) it was 39.7%; in test [1] (setting [7]), 45.6%; in test [3], 118% (inactive). Moreover, the figures for the GFP response relative to DMSO in test [2], in test [2] (setting [8]) and in test [2] (setting [9]) were 191% (active), 172% and 195%, respectively. For the same molecule, the GFP response, % of DMSO was 106% (inactive) in test [4], 44.4% (inactive) in test [5], 46.1% in test [5] (setting [6]) and 42.4% in test [5] (setting [7]).

On to `CC(C)Nc1nc(-c2ccccc2)nnc1-c1ccccc1`, for which the GFP response vs DMSO in test [1] is 98.5% (inactive); in test [1] (setting [6]), 98.4%; in test [1] (setting [7]), 97.7%; in test [3], 106% (inactive). Moreover, the GFP response relative to DMSO in test [2] was 107% (inactive); in test [2] (setting [8]), 102%; in test [2] (setting [9]) it was 109%. Besides, the GFP response, % of DMSO is 96.1% (inactive) in test [4], 98.6% (inactive) in test [5], 97.6% in test [5] (setting [6]) and 98.2% in test [5] (setting [7]).

For the molecule `Cc1cc(-n2nc(C)cc2C)n2ncc(-c3ccccc3)c2n1`, the GFP response vs DMSO in test [1] was 105% (inactive); in test [1] (setting [6]), 101%; in test [1] (setting [7]), 106%; in test [3], 103% (inactive). Besides, the GFP response relative to DMSO is 95.7% (inactive) in test [2], 95.9% in test [2] (setting [8]) and 96.2% in test [2] (setting [9]). Moreover, the GFP response, % of DMSO in test [4] was 102% (inactive); in test [5], 97.3% (inactive); in test [5] (setting [6]), 95.6%; in test [5] (setting [7]), 98.1%.

As to `CCOC(=O)C1C(=O)C=C(c2ccc(C)cc2)CC1c1ccco1` (stereo not drawn), the GFP response vs DMSO in test [1] is 99.9% (inactive); in test [1] (setting [6]), 97.8%; in test [1] (setting [7]) it was 101%; in test [3], 102% (inactive). In addition, the results for the GFP response relative to DMSO in test [2], in test [2] (setting [8]) and in test [2] (setting [9]) were 109% (inactive), 103% and 112%, respectively. Also, the GFP response, % of DMSO is 102% (inactive) in test [4], 95.2% (inactive) in test [5], 91.5% in test [5] (setting [6]) and 96.6% in test [5] (setting [7]).
